Source: ChEMBL document CHEMBL4382192, “Discovery of a potent dual ALK and EGFR T790M inhibitor” (Eur J Med Chem, 2017)

Assays:
[1] = molecular target: Cyclin-dependent kinase 11A (Homo sapiens) (UniProt Q9UQ88); assay: Binding affinity to wild-type human partial length CDC2L2 (D391 to K730 residues) expressed in bacterial expression system assessed as residual binding level at 1 uM by Kinomescan method relative to control
[2] = molecular target: Serine/threonine-protein kinase ULK3 (Homo sapiens) (UniProt Q6PHR2); assay: Binding affinity to wild-type human partial length ULK3 (M1 to Q290 residues) expressed in mammalian expression system assessed as residual binding level at 1 uM by Kinomescan method relative to control
[3] = molecular target: Hepatocyte growth factor receptor (Homo sapiens) (UniProt P08581); assay: Binding affinity to wild-type human partial length MET (D1010 to S1367 residues) expressed in bacterial expression system assessed as residual binding level at 1 uM by Kinomescan method relative to control
[4] = molecular target: Casein kinase I isoform delta (Homo sapiens) (UniProt P48730); assay: Binding affinity to wild-type human full length CSNK1D (M1 to K409 residues) expressed in bacterial expression system assessed as residual binding level at 1 uM by Kinomescan method relative to control
Casein kinase I isoform delta (Homo sapiens), sequence (P48730 whole entry, looked up, the tested form may be a part, canonical isoform): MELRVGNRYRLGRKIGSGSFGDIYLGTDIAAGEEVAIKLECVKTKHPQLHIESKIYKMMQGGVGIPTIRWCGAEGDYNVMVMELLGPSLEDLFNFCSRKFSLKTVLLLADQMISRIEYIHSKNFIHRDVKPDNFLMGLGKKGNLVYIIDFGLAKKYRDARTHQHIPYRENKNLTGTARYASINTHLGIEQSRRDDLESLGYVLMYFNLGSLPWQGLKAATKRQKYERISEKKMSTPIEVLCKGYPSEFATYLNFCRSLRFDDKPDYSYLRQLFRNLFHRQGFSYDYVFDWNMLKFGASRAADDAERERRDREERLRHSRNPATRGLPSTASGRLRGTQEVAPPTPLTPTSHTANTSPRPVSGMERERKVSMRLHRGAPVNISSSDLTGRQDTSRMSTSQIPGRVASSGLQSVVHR

[5] = molecular target: Hormonally up-regulated neu tumor-associated kinase (Homo sapiens) (UniProt P57058); assay: Binding affinity to wild-type human partial length HUNK (A31 to K354 residues) expressed in bacterial expression system assessed as residual binding level at 1 uM by Kinomescan method relative to control
[6] = test system: Mast/stem cell growth factor receptor Kit (Homo sapiens), P10721 [V559D]; assay: Binding affinity to human partial length KIT V559D mutant (Y545 to D952 residues) expressed in bacterial expression system assessed as residual binding level at 1 uM by Kinomescan method relative to control
Outline: (§1)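 Kinome-wide selectivity panel run by the KINOMEscan method, with the test compound at a single concentration of 1 μM. Wild-type and mutant kinases were profiled in the same screen.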

[7] = molecular target: G protein-coupled receptor kinase 4 (Homo sapiens) (UniProt P32298); assay: Binding affinity to wild-type human full length GRK4 (M1 to C578 residues) expressed in bacterial expression system assessed as residual binding level at 1 uM by Kinomescan method relative to control
[8] = molecular target: Serine/threonine-protein kinase WNK1 (Homo sapiens) (UniProt Q9H4A3); assay: Binding affinity to wild-type human partial length WNK1 (Q194 to A490 residues) expressed in mammalian expression system assessed as residual binding level at 1 uM by Kinomescan method relative to control
[9] = molecular target: Serine/threonine-protein kinase Chk1 (Homo sapiens) (UniProt O14757); assay: Binding affinity to wild-type human partial length CHEK1 (M1 to G289 residues) expressed in bacterial expression system assessed as residual binding level at 1 uM by Kinomescan method relative to control
[10] = molecular target: Rhodopsin kinase GRK7 (Homo sapiens) (UniProt Q8WTQ7); assay: Binding affinity to wild-type human full length GRK7 (M1 to L553 residues) expressed in mammalian expression system assessed as residual binding level at 1 uM by Kinomescan method relative to control
Outline: (§2)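 Single-point kinome-wide KINOMEscan binding panel, test compound at 1 μM, run by the provider's standard protocol.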

[11] = molecular target: Platelet-derived growth factor receptor alpha (Homo sapiens) (UniProt P16234); assay: Binding affinity to wild-type human partial length PDGFRA (V575 to D1002 residues) expressed in mammalian expression system assessed as residual binding level at 1 uM by Kinomescan method relative to control
[12] = molecular target: Ephrin type-A receptor 1 (Homo sapiens) (UniProt P21709); assay: Binding affinity to wild-type human partial length EPHA1 (V588 to I913 residues) expressed in bacterial expression system assessed as residual binding level at 1 uM by Kinomescan method relative to control
Ephrin type-A receptor 1 (Homo sapiens), sequence (P21709 whole entry, the tested form may be a part): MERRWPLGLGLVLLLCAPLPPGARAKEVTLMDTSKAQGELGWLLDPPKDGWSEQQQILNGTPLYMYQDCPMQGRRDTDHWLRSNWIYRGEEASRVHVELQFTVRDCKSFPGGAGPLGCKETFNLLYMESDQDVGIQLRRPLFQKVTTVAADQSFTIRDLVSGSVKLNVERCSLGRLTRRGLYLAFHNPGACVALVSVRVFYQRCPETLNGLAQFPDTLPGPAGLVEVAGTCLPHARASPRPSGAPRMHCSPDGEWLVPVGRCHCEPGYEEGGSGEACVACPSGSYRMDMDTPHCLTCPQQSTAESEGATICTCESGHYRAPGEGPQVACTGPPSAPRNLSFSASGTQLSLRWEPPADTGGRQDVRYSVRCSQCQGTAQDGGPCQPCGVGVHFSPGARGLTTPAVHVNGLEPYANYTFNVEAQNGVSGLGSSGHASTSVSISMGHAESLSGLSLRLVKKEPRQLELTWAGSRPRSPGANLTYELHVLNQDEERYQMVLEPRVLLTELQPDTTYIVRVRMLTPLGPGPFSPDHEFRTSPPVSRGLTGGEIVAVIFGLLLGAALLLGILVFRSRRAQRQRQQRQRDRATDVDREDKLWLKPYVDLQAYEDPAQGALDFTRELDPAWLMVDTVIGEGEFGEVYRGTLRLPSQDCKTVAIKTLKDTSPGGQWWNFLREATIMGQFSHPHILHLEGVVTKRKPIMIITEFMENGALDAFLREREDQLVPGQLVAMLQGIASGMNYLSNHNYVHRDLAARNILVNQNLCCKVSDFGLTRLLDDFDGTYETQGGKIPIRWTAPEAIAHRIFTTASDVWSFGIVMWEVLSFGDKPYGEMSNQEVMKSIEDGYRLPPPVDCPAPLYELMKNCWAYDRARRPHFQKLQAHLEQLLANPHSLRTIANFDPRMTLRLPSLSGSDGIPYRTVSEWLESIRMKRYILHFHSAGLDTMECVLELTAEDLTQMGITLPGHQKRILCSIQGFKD

[13] = molecular target: Dual specificity mitogen-activated protein kinase kinase 3 (Homo sapiens) (UniProt P46734); assay: Binding affinity to wild-type human full length MEK3 (M1 to S318 residues) expressed in mammalian expression system assessed as residual binding level at 1 uM by Kinomescan method relative to control; outline: as §2
[14] = AUClast in mouse at 10 mg/kg, po; assay type: ADME, organism-based; parameters: dose 10 mg/kg, time 0 - last, route oral; conditions: in vivo
[15] = molecular target: Calcium/calmodulin-dependent protein kinase type II subunit delta (Homo sapiens) (UniProt Q13557); assay: Binding affinity to wild-type human partial length CAMK2D (M1 to E329 residues) expressed in bacterial expression system assessed as residual binding level at 1 uM by Kinomescan method relative to control
Calcium/calmodulin-dependent protein kinase type II subunit delta (Homo sapiens), sequence (Q13557 whole entry, the tested form may be a part, canonical isoform): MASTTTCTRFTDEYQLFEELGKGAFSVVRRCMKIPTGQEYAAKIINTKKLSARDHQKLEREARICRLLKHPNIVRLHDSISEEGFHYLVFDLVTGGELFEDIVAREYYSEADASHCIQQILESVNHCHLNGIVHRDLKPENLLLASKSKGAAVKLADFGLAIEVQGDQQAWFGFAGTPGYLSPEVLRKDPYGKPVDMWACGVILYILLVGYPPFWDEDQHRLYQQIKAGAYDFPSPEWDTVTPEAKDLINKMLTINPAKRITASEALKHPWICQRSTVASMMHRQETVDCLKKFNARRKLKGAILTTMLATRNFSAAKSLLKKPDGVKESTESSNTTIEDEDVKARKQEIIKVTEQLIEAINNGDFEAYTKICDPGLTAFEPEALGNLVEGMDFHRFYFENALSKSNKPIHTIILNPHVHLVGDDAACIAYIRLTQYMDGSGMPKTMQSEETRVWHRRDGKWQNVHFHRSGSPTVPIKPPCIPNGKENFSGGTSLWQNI

[16] = molecular target: Phosphatidylinositol 4,5-bisphosphate 3-kinase catalytic subunit alpha isoform (Homo sapiens) (UniProt P42336); assay: Binding affinity to wild-type human partial length PIK3CA (R108 to N1068 residues) expressed in mammalian expression system assessed as residual binding level at 1 uM by Kinomescan method relative to control
[17] = test system: Receptor-type tyrosine-protein kinase FLT3 (Homo sapiens), P36888 [UNDEFINED MUTATION]; assay: Binding affinity to human partial length FLT3 ITD/F691L double mutant expressed in bacterial expression system assessed as residual binding level at 1 uM by Kinomescan method relative to control; outline: as §1
[18] = molecular target: Wee1-like protein kinase 2 (Homo sapiens) (UniProt P0C1S8); assay: Binding affinity to wild-type human partial length WEE2 (M204 to K492 residues) expressed in bacterial expression system assessed as residual binding level at 1 uM by Kinomescan method relative to control
[19] = molecular target: G protein-coupled receptor kinase 3 (Homo sapiens) (UniProt P35626); assay: Binding affinity to wild-type human full length GRK3 (M1 to L688 residues) expressed in mammalian expression system assessed as residual binding level at 1 uM by Kinomescan method relative to control; outline: as §2
G protein-coupled receptor kinase 3 (Homo sapiens), sequence (P35626 whole entry, the tested form may be a part): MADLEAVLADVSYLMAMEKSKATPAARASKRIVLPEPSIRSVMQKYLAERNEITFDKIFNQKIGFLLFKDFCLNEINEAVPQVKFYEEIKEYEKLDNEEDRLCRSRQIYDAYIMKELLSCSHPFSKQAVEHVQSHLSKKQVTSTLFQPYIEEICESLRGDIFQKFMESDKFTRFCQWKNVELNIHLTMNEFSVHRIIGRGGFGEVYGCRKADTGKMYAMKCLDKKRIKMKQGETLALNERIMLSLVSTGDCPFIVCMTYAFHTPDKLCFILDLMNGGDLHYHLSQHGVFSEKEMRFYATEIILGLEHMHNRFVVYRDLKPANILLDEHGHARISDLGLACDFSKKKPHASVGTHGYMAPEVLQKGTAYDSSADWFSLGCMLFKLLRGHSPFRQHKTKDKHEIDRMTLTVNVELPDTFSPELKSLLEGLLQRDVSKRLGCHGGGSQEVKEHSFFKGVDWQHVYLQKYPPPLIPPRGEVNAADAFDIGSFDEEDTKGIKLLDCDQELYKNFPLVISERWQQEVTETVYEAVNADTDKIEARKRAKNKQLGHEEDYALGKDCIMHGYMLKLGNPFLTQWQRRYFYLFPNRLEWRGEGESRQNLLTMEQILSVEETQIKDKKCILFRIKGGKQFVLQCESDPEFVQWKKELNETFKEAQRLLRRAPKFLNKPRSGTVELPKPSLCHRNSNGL

[20] = Drug uptake in mouse plasma at 10 mg/kg, po after 2 hrs; assay type: ADME, organism-based
[21] = molecular target: CYP2C9 (Homo sapiens, UniProt P11712); assay: Residual activity of CYP2C9 in human liver microsomes at 10 uM using tolbutamide 4-hydroxylase as substrate preincubated for 5 mins followed by NADPH addition measured after 15 mins by LC/MS/MS analysis relative to control; conditions: probe tolbutamide (4-hydroxylation)
CYP2C9, sequence (P11712 whole entry, the tested form may be a part): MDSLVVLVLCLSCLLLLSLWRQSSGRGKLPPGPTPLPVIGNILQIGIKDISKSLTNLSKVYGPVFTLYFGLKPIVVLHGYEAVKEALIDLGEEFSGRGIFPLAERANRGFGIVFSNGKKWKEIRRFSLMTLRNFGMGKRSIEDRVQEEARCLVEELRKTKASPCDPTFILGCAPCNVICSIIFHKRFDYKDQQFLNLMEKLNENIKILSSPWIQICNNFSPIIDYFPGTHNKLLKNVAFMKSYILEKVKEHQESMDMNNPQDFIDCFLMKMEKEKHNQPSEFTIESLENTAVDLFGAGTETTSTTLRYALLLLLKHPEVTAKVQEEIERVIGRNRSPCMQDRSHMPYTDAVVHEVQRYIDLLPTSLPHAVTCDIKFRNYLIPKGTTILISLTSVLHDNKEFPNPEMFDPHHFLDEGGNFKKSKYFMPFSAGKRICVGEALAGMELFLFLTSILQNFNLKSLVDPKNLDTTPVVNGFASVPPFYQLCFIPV

[22] = molecular target: Serine/threonine-protein kinase PRP4 homolog (Homo sapiens) (UniProt Q13523); assay: Binding affinity to wild-type human partial length PRP4 (D657 to I1007 residues) expressed in bacterial expression system assessed as residual binding level at 1 uM by Kinomescan method relative to control
[23] = molecular target: TRAF2 and NCK-interacting protein kinase (Homo sapiens) (UniProt Q9UKE5); assay: Binding affinity to wild-type human partial length TNIK (D4 to K311 residues) expressed in bacterial expression system assessed as residual binding level at 1 uM by Kinomescan method relative to control
[24] = molecular target: RAF proto-oncogene serine/threonine-protein kinase (Homo sapiens) (UniProt P04049); assay: Binding affinity to wild-type human partial length RAF1 (I330 to T640 residues) expressed in bacterial expression system assessed as residual binding level at 1 uM by Kinomescan method relative to control
RAF proto-oncogene serine/threonine-protein kinase (Homo sapiens), sequence (P04049 whole entry, the tested form may be a part): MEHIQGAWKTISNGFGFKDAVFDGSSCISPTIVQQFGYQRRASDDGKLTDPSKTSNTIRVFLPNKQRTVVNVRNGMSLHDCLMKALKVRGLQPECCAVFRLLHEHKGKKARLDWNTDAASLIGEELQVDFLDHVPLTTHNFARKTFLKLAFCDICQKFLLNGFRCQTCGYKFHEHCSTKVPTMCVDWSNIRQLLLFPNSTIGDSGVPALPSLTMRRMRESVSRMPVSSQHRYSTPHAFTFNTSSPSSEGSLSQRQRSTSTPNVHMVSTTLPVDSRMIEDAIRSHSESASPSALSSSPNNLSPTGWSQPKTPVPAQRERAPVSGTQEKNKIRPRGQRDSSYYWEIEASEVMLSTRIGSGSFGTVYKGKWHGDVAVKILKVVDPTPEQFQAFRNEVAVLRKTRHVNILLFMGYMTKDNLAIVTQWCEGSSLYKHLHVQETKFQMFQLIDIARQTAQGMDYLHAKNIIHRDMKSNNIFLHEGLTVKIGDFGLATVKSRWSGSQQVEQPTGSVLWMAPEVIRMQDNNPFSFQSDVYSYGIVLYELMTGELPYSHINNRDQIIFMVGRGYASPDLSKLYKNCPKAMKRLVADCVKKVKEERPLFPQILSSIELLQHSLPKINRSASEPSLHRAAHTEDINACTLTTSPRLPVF

[25] = molecular target: Tyrosine-protein kinase Srms (Homo sapiens) (UniProt Q9H3Y6); assay: Binding affinity to wild-type human partial length SRMS (L208 to P488 residues) expressed in mammalian expression system assessed as residual binding level at 1 uM by Kinomescan method relative to control
Tyrosine-protein kinase Srms (Homo sapiens), sequence (Q9H3Y6 whole entry, the tested form may be a part): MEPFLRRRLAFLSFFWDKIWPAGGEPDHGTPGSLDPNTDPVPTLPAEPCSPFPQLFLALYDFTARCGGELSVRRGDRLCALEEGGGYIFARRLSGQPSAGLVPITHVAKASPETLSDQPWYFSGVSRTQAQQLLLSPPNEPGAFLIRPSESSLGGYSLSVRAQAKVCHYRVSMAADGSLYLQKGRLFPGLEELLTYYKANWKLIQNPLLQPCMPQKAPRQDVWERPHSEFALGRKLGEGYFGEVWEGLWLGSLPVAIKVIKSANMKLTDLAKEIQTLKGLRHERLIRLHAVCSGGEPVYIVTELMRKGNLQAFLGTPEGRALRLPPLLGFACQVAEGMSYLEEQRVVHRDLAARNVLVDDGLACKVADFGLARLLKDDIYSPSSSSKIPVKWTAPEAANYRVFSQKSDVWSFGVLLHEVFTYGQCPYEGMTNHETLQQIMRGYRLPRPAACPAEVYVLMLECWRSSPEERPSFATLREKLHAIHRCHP

Cyclin-dependent kinase 11A (Homo sapiens), sequence (Q9UQ88 whole entry, the tested form may be a part): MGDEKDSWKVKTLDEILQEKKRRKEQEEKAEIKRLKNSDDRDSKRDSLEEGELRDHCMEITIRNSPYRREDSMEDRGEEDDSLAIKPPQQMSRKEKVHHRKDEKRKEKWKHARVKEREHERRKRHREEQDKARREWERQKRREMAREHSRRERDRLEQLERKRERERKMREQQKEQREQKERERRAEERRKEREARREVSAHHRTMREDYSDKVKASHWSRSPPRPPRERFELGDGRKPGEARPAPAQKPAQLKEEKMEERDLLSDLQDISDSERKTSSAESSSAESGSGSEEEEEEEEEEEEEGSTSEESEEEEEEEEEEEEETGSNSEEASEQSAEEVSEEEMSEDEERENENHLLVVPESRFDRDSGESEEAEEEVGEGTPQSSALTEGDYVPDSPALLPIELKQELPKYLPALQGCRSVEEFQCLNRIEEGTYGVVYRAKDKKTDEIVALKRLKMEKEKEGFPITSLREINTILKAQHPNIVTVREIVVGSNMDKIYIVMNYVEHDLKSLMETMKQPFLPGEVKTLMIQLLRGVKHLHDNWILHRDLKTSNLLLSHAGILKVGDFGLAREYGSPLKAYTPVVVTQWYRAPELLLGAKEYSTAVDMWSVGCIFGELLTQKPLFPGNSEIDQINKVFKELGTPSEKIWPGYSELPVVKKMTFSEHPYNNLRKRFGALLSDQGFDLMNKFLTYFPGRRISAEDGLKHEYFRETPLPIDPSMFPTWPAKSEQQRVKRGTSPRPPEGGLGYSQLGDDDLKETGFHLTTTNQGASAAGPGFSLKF

## C=CC(=O)Nc1cc(Nc2ncc(Cl)c(Nc3ccccc3S(=O)(=O)C(C)C)n2)c(OC)cc1N(C)CCN(C)C
[1]
  Activity: 78%
[2]
  Activity: 7.7%
[3]
  Activity: 30%
[4]
  Activity: 82%
[5]
  Activity: 39%
[6]
  Activity: 31%
[7]
  Activity: 91%
[8]
  Activity: 100%
[9]
  Activity: 99%
[10]
  Activity: 4.3%
[11]
  Activity: 83%
[12]
  Activity: 12%
[13]
  Activity: 52%
[14]
  AUC(0-t): 1550 ng·h/mL
[15]
  Activity: 41%
[16]
  Activity: 85%
[17]
  Activity: 3.6%
[18]
  Activity: 93%
[19]
  Activity: 100%
[20]
  concentration at 2 h: 150 nM
[21]
  Activity at […], 10 µM: 83%
[22]
  Activity: 82%
[23]
  Activity: 61%
[24]
  Activity: 88%
[25]
  Activity: 6.5%
